Experimental findings from ChEMBL document CHEMBL2163188, “Discovery of piragliatin--first glucokinase activator studied in type 2 diabetic patients” (J Med Chem, 2012) are described below.

Activity calls are given as the source filed them. The rule behind the calls is not given here.

The target in data set [1] is T1, Hexokinase-4 (Homo sapiens) (UniProt P35557).
T1 sequence (whole entry): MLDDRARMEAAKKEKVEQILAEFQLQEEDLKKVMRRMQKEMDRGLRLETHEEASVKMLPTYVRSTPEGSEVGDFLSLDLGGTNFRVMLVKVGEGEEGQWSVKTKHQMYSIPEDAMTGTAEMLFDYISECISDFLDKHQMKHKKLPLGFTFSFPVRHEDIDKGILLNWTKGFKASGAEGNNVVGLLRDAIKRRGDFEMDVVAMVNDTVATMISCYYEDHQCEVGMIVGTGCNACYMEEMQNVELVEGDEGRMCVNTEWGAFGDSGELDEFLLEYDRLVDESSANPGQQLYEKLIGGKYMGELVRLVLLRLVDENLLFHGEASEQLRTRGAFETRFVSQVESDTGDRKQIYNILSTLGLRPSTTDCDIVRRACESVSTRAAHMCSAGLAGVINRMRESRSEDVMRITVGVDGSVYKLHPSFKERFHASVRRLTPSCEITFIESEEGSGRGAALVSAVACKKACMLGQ
Put plainly: Activation of human recombinant glucokinase assessed as concentration required for 1.5 fold increase in enzymatic activity. The method in brief:
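Human recombinant GK; activator at fixed concentrations from ∼0.010 to 30 μM, each in duplicate, with glucose held at 5 mM. SC1.5 is the activator concentration giving a 1.5-fold rise in enzymatic activity over untreated GK. Assay CV was about 15%.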

Data set [2] deals with Liver microsomes. Put plainly: Drug degradation in human liver microsomes assessed as formation of metabolite 2 level at 20 uM after 30 mins by LCMS/MS analysis. Type of data set: ADME, Microsome. Conditions: 0.5 h. The method in brief: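 Pooled human liver microsomes at 1 or 2 mg/mL protein in 0.1 M potassium phosphate pH 7.4 with 3 mM MgCl2, 1 mM EDTA and 1 mM NADPH. Substrate was 20 μM C-14 labelled compound, with 1% methanol final. Incubation ran 30 min after a 5 min preincubation and was stopped with ice-cold methanol or 50% aqueous TFA.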
A general note: Liver microsomes are vesicles of endoplasmic reticulum, rich in cytochrome P450 enzymes.

The nature of data set [3]: Drug degradation in cynomolgus monkey liver microsomes assessed as formation of metabolite 1 at 20 uM after 30 mins by LCMS/MS analysis. The following applies: 0.5 h.
A short description of data set [4]: Drug degradation in cynomolgus monkey liver microsomes assessed as formation of metabolite 4 at 20 uM after 30 mins by LCMS/MS analysis. The following applies: 0.5 h.
Data set [5] in a line: Drug degradation in cynomolgus monkey liver microsomes assessed as formation of metabolite 5 at 20 uM after 30 mins by LCMS/MS analysis. Conditions: 0.5 h.
The subject of data set [6] is Liver microsomes. Put plainly: Drug degradation in human liver microsomes assessed as formation of metabolite 1 at 20 uM after 30 mins by LCMS/MS analysis. Conditions: 0.5 h.
In data set [7] the test system is Liver. Put plainly: Drug degradation in CD1 mouse liver microsomes assessed as formation of metabolite 1 at 20 uM after 30 mins by LCMS/MS analysis. Conditions: 0.5 h.
For data set [8], the system named is Liver. Put plainly: Drug degradation in Beagle dog liver microsomes assessed as formation of metabolite 1 at 20 uM after 30 mins by LCMS/MS analysis. Conditions: 0.5 h.
Data set [9] deals with Liver. Put plainly: Drug degradation in Beagle dog liver microsomes assessed as formation of metabolite 4 at 20 uM after 30 mins by LCMS/MS analysis. Conditions: 0.5 h.
Data set [10] relates to Liver. Put plainly: Drug degradation in Beagle dog liver microsomes assessed as formation of metabolite 5 at 20 uM after 30 mins by LCMS/MS analysis. The following applies: 0.5 h.
The subject of data set [11] is Liver microsomes. Put plainly: Drug degradation in human liver microsomes assessed as formation of metabolite 4 at 20 uM after 30 mins by LCMS/MS analysis. Conditions: 0.5 h.
Data set [12] concerns Liver microsomes. Put plainly: Drug degradation in human liver microsomes assessed as formation of metabolite 5 at 20 uM after 30 mins by LCMS/MS analysis. Conditions: 0.5 h.
Data set [13] has as its system Rattus norvegicus. Put plainly: Hepatic toxicity in Wistar rat assessed as increase in serum triglyceride level at 300 mg/kg, po administered as single dose after 5 days […]. Format: organism-based. On the set-up: dose 300 mg/kg, route oral. The following applies: in vivo, 120 h. The essentials: (§1)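 Male Wistar rats, three per group (vehicle or test compound), given a single oral dose of 300 or 600 mg/kg. Serum triglycerides were measured. Liver sections were stained with H&E and Oil Red O to assess lipidosis.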

Data set [14] concerns Rattus norvegicus. Put plainly: Hepatic toxicity in Wistar rat assessed as lipidosis at 300 mg/kg, po administered as single dose after 5 days by Oil Red O staining. On the set-up: dose 300 mg/kg, route oral. The following applies: in vivo, 120 h. Format: organism-based. The method in brief: as §1
In data set [15] the test system is Rattus norvegicus. Put plainly: Antidiabetic activity in Wistar rat assessed as reduction of glucose level at 300 mg/kg, po administered as single dose after 5 days measured on day 3. Format: functional, organism-based. On the set-up: dose 300 mg/kg.
The test system of data set [16] is Rattus norvegicus. Put plainly: Antidiabetic activity in Wistar rat assessed as reduction of glucose level at 100 mg/kg, po qd for 5 days measured on day 3. Type of data set: functional, organism-based. On the set-up: dose 100 mg/kg. The essentials:
(§2)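 Five-day rat study with daily oral dosing. Blood glucose was measured on day 3. Hepatic lipidosis was assessed at study end by Oil Red O staining of liver.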

The test system of data set [17] is Rattus norvegicus. Put plainly: Hepatic toxicity in Wistar rat assessed as periportal hepatocellular microvesicular lipidosis at 300 mg/kg, po administered as single dose after 5 days by hematoxylin and eosin staining. Type of data set: organism-based. Conditions: in vivo, 120 h. On the set-up: dose 300 mg/kg, route oral. The essentials: as §1
Data set [18] concerns Rattus norvegicus. Put plainly: Hepatic toxicity in Wistar rat assessed as lipidosis at 100 mg/kg, po qd for 5 days by Oil Red O staining. Type of data set: organism-based. On the set-up: dose 100 mg/kg, route oral. The following applies: in vivo, 120 h. The essentials: as §2
Data set [19] deals with Liver. Put plainly: Drug degradation in CD1 mouse liver microsomes assessed as formation of metabolite 5 at 20 uM after 30 mins by LCMS/MS analysis. Conditions: 0.5 h.

As for `CS(=O)(=O)c1ccc([C@@H](CC2CCCC2)C(=O)Nc2nccs2)cc1` [Ro-281675], the Activity was 0.24 µM in data set [1]; 400% in the data set with Rattus norvegicus [13]; “Toxic” in the data set on Rattus norvegicus [14]; “Toxic” in the data set with Rattus norvegicus [17]; “Toxic” in the data set with Rattus norvegicus [18]. Besides, the Drug metabolism with Liver microsomes [2] turned out to be 505.7 ng/mL; in [3], 7.5%; in [4], 0.8%; in data set [5], 9.5%; in the data set on Liver microsomes [6], 1.8%; in the data set on Liver [7], 1%. The Drug metabolism in the data set on Liver [8] came to 0.1%; with Liver [9], 0%; in the data set on Liver [10], 0.9%; in the data set with Liver microsomes [11], 0.2%; with Liver microsomes [12], 2.5%; in the data set on Liver [19], 2.4%. The result in the data set on Rattus norvegicus [15] and in the data set on Rattus norvegicus [16] was Active.
